These results are taken from article PMC5851871 (Bioorganic & medicinal chemistry letters, 2018).

pIC50: −log10 of the molar value.

The target in assay [1] is T1, thrombin (Homo sapiens, UniProt P00734). The experiment in a line: Michaelis-Menten kinetics of Spectrozyme TH hydrolysis. It is filed as biochemical. The conditions noted are these: Michaelis-Menten kinetic studies. The method, boiled down:
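Thrombin hydrolysis of Spectrozyme TH, a chromogenic substrate, was read spectrophotometrically at pH 7.4 and 25 °C. The substrate was varied at several test compound levels up to 40 μM. VMAX and KM were taken from Michaelis-Menten analysis to assign the inhibition mechanism.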

Assay [2] has as its system recombinant thrombin mutants (exosite 2 Ala replacements). The experiment in a line: Inhibition of recombinant exosite 2 alanine mutant versus wild-type thrombins. It is filed as biochemical. The conditions noted are these: 11 single Ala mutants of exosite 2, Spectrozyme TH, pH 7.4, 25 °C.
For assay [3], the target named is thrombin cleavage of human fibrinogen (Homo sapiens, UniProt P00734). As to the kind of experiment: PAGE densitometry of thrombin cleavage of fibrinogen. It is filed as biochemical. To be noted: for Maximal inhibition of fibrinogen cleavage (ΔY against fibrinogen): saturating inhibitor, 4.7 μM fibrinogen, 6 nM thrombin, pH 7.4, 25 °C. The method, boiled down:
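Thrombin (6 nM) cleaved human fibrinogen (4.7 μM) with test compound at 0 to 150 μM. Fibrinogen cleavage was monitored by polyacrylamide gel electrophoresis.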

Assay [4] concerns the target T1, thrombin. The experiment in a line: Thrombin inhibition, chromogenic substrate hydrolysis assay. The conditions noted are these: 20 mM Tris-HCl pH 7.4, 25 mM CaCl2, 100 mM NaCl, 0.1% PEG 8000, 25 °C, ± 1 S.E. It is filed as biochemical.
Assay [5] concerns the target T1, thrombin. The conditions noted are these: inhibition of human thrombin by peptides; cited from earlier work.

As to `CCOC(=O)c1c(C)oc2cc(OCCc3ccccc3)c(OCc3oc4cc(OC)c(OS(=O)(=O)[O-])cc4c3C(=O)OCC)cc12.[Na+]` [2c], the Mechanism of inhibition result in assay [1] is on record as “noncompetitive inhibitor”. The “IC50 of mutant versus wild-type thrombin” value in assay [2] is “virtually no difference in IC50 between wild-type and mutant thrombin except for Arg233Ala and Lys235Ala proteins”. Besides, in assay [3], the “Maximal inhibition of fibrinogen cleavage (ΔY against fibrinogen)” value is given as “about 70±8%”. In addition, the “Fibrinogen cleavage continuing at saturating inhibitor” value in assay [3] (saturating levels of inhibitor) is “approximately 30%”.
Take `CCOC(=O)c1c(C)oc2cc(OCC3CCCCC3)c(OCc3oc4cc(OCC5CCCCC5)c(OS(=O)(=O)[O-])cc4c3C(=O)OCC)cc12.[Na+]` [2h]: the “ΔY (efficacy of inhibition)” value in assay [4] is reported as ~ 90%.
On to `CCOC(=O)c1c(C)oc2cc(OCc3ccccc3)c(OCc3oc4cc(OCC5CCCCC5)c(OS(=O)(=O)[O-])cc4c3C(=O)OCC)cc12.[Na+]` [2i], for which the Mechanism of inhibition entry in assay [1] is recorded as “mixed inhibition”. Moreover, in assay [2], the “IC50 of mutant versus wild-type thrombin” value is “potency changed significantly for several mutants including Arg165Ala, Lys169Ala, Arg175Ala, Arg233Ala and Lys236Ala”. The “Maximal inhibition of fibrinogen cleavage (ΔY against fibrinogen)” value in assay [3] is given as “greater than 90%”.
Turning to “Fibrinogen peptide (410 – 427): allosteric peptide inhibitor of thrombin, literature value from ref 18”, in assay [5], the negative logarithm of the IC50 (pIC50) was 3.89.

Usually pIC50 stands for the IC50 on a negative log10 scale, so that one unit is a factor of ten.
